Calls of active or inactive are those of the source. The rule behind the calls is not given here.
Assays:
[1] = biological target: T1, BCRP (ABCG2) (Homo sapiens, UniProt Q9UNQ0); experiment: Inhibition of BCRP (unknown origin) expressed in HEK293/R2 cells assessed as conformational change by measuring increase in 5D3 shift at 10 uM preincubated for 15 mins followed by FITC mouse antihuman BCRP antibody addition measured after 30 mins by flow cytometry analysis; assay type: cell-based; conditions: HEK293/R2 cells expressing BCRP, time 45 min
T1 sequence (Q9UNQ0 whole entry): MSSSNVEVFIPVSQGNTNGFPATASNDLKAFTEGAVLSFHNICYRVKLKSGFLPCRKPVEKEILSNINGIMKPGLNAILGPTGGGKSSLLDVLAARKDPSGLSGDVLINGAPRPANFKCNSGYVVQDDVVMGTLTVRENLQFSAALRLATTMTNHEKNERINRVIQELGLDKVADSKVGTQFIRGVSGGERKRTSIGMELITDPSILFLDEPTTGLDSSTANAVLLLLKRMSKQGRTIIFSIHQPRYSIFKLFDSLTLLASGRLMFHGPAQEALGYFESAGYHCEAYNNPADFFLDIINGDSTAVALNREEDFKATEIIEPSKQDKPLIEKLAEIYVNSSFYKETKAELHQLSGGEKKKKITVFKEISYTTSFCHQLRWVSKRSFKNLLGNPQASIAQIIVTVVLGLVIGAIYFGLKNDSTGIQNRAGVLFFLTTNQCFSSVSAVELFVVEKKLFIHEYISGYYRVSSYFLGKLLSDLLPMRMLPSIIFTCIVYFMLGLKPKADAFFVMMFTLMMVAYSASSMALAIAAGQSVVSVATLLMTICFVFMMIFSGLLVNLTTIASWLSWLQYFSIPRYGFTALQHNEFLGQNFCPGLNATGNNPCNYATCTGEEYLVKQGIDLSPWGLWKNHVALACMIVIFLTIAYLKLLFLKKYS
Procedure, shortened: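 HEK293/R2 cells (5 x 10⁵) in FACS buffer (0.1 % BSA, 1 mM EDTA in PBS) were pre-incubated with compound for 15 min at 37 °C with shaking. FITC anti-human BCRP antibody (clone 5D3) was then added for 30 min at 37 °C. Cells were washed and read by flow cytometry (FL1, 50,000 events). Compound-only FITC background and the DMSO-control signal were subtracted, and the shift was expressed as % of the 1 µM Ko143 shift.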

[2] = system: L929; experiment: Cytotoxicity against mouse L929 cells assessed as reduction in cell viability; assay type: cell-based
[3] = species: Homo sapiens; experiment: Selectivity index, ratio of EC50 for inhibition of P-gp (unknown origin) expressed in LCC6MDR cells assessed as reversal of paclitaxel resistance to EC50 for inhibition of BCRP (unknown origin) transfected in HEK293/R2 cells assessed as reversal of topotecan resistance; assay type: cell-based
Procedure, shortened: (§1)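 Selectivity index is the EC50 against the other transporter's line divided by the EC50 in the BCRP line. All values come from 5-day MTS reversal assays. These use topotecan in HEK293/R2 (0–2000 nM) or MCF7-MX100 (0–100 μM), doxorubicin in 2008/MRP1, and paclitaxel in LCC6MDR, each with modulator at 0–1000 nM.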

[4] = species: Homo sapiens; experiment: Selectivity index, ratio of EC50 for inhibition of MRP1 (unknown origin) expressed in 2008/MRP1 cells assessed as reversal of doxorubicin resistance to EC50 for inhibition of BCRP (unknown origin) transfected in HEK293/R2 cells assessed as reversal of topotecan resistance; assay type: cell-based; procedure, shortened: as §1
[5] = species: Homo sapiens; experiment: Selectivity index, ratio of EC50 for inhibition of P-gp (unknown origin) expressed in LCC6MDR cells assessed as reversal of paclitaxel resistance to EC50 for Inhibition of BCRP (unknown origin) expressed in MCF7/MX100 cells assessed as reversal of topotecan resistance; assay type: cell-based; procedure, shortened: as §1
[6] = system: 2008; experiment: Selectivity index, ratio of EC50 for inhibition of MRP1 (unknown origin) expressed in 2008/MRP1 cells assessed as reversal of doxorubicin resistance to Inhibition of BCRP (unknown origin) expressed in MCF7/MX100 cells assessed as reversal of topotecan resistance; assay type: cell-based; conditions: Homo sapiens; procedure, shortened: as §1
[7] = biological target: T1, BCRP (ABCG2); experiment: Inhibition of BCRP (unknown origin) expressed in HEK293/R2 cells assessed as conformational change by measuring increase in 5D3 shift at 1 uM preincubated for 15 mins followed by FITC mouse antihuman BCRP antibody addition measured after 30 mins by flow cytometry analysis; assay type: cell-based; conditions: HEK293/R2 cells expressing BCRP, time 45 min
Procedure, shortened: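 5 × 10^5 HEK293/R2 cells in FACS buffer were shaken 15 min at 37 °C with 1 μM compound. FITC 5D3 anti-BCRP was then added for 30 min at 37 °C and fluorescence read by flow cytometry on FL1. Compound-only background was subtracted and the untreated DMSO shift removed. Result is % of the 1 μM Ko143-induced shift.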

[8] = system: HEK293; experiment: Effect on BCRP protein expression in human HEK293/R2 cells at 1 to 3 uM after 24 hrs by flow cytometric analysis; assay type: functional, cell-based; conditions: dose 1-3 µM
Procedure, shortened: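 HEK293/R2 and HEK293/pcDNA3.1 cells were exposed to 0, 1 or 3 μM compound for 24 hr, with 0.1–0.3% DMSO as solvent control. Cells were trypsinized and stained with FITC anti-human BCRP for 45 min at 4 °C, with an IgG2b-FITC isotype control. Surface signal was read by flow cytometry on FL1 over 50,000 events.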

[9] = biological target: T2, Broad substrate specificity ATP-binding cassette transporter ABCG2 (Homo sapiens, UniProt Q9UNQ0); experiment: Inhibition of BCRP (unknown origin) expressed in wild type HEK293/pcDNA3.1 cells assessed as increase in intracellular topotecan accumulation at 1 to 2 uM after 2 hrs in presence of topotecan by flow cytometry analysis relative to control; assay type: cell-based; conditions: hek293, 2 h, dose 1-2 µM
T2 sequence (Q9UNQ0 whole entry): T1 sequence (Q9UNQ0 whole entry)
Procedure, shortened: (§2)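 5 × 10^5 HEK293/pcDNA3.1 or HEK293/R2 cells in 1 mL were incubated 2 hr at 37 °C with 50 μM topotecan or 5 μM mitoxantrone plus 1 or 2 μM modulator, with DMSO as the vehicle control. Cells were washed in cold PBS and resuspended in FACS buffer. Flow cytometry read FL1 (topotecan) or FL4 (mitoxantrone) over 50,000 events, normalized to wild-type cells.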

[10] = biological target: T2, Broad substrate specificity ATP-binding cassette transporter ABCG2; experiment: Inhibition of BCRP (unknown origin) expressed in human HEK293/R2 cells assessed as increase in intracellular topotecan accumulation by measuring fold change at 1 uM after 2 hrs in presence of topotecan by flow cytometry analysis relative to control; assay type: cell-based; conditions: hek293/r2, 2 h; procedure, shortened: as §2
[11] = biological target: T2, Broad substrate specificity ATP-binding cassette transporter ABCG2; experiment: Inhibition of BCRP (unknown origin) expressed in human HEK293/R2 cells assessed as increase in intracellular mitoxantrone accumulation by measuring fold change at 1 uM after 2 hrs in presence of mitoxantrone by flow cytometry analysis relative to control; assay type: cell-based; conditions: hek293/r2, 2 h; procedure, shortened: as §2
[12] = biological target: T2, Broad substrate specificity ATP-binding cassette transporter ABCG2; experiment: Inhibition of BCRP (unknown origin) expressed in human HEK293/R2 cells assessed as increase in intracellular mitoxantrone accumulation by measuring fold change at 2 uM after 2 hrs in presence of mitoxantrone by flow cytometry analysis relative to control; assay type: cell-based; conditions: hek293/r2, 2 h; procedure, shortened: as §2
[13] = biological target: T2, Broad substrate specificity ATP-binding cassette transporter ABCG2; experiment: Inhibition of BCRP (unknown origin) expressed in wild type HEK293/pcDNA3.1 cells assessed as increase in intracellular mitoxantrone accumulation at 1 to 2 uM after 2 hrs in presence of mitoxantrone by flow cytometry analysis relative to control; assay type: cell-based; conditions: hek293, 2 h, dose 1-2 µM; procedure, shortened: as §2
[14] = species: Homo sapiens; experiment: Selectivity index, ratio of EC50 for inhibition of P-gp (unknown origin) expressed in LCC6MDR cells assessed as reversal of mitoxantrone resistance to EC50 for inhibition of BCRP (unknown origin) expressed in HEK293/R2 cells assessed as reversal of mitoxantrone resistance; assay type: cell-based
Procedure, shortened: (§3)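 Selectivity index is the EC50 in 2008/MRP1 or LCC6MDR divided by the EC50 in HEK293/R2. All three lines were measured by 5-day mitoxantrone co-incubation with modulator, with MTS/PMS read-out at 490 nm.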

[15] = biological target: T2, Broad substrate specificity ATP-binding cassette transporter ABCG2; experiment: Inhibition of BCRP (unknown origin) expressed in human HEK293/R2 cells assessed as increase in intracellular topotecan accumulation by measuring fold change at 2 uM after 2 hrs in presence of topotecan by flow cytometry analysis relative to control; assay type: cell-based; conditions: hek293/r2, 2 h; procedure, shortened: as §2
[16] = species: Homo sapiens; experiment: Selectivity index, ratio of EC50 for inhibition of MRP1 (unknown origin) expressed in 2008/MRP1 cells assessed as reversal of mitoxantrone resistance to EC50 for inhibition of BCRP (unknown origin) expressed in HEK293/R2 cells assessed as reversal of mitoxantrone resistance; assay type: cell-based; procedure, shortened: as §3

| SMILES | IC50 [2] [µM] | Ratio EC50 [3] | Ratio EC50 [4] | Ratio EC50 [5] | Ratio EC50 [6] | also measured |
| --- | --- | --- | --- | --- | --- | --- |
| CCOc1ccc(-c2nc3cc(-c4nc5cc(N6CCN(C)CC6)ccc5[nH]4)ccc3[nH]2)cc1 |  |  |  |  |  | inhibition at 0.5 h, 10 µM [1]: 19% |
| COC(=O)c1cccc(COc2c(-c3ccc(OCCOCCOCCn4cc(CCN5C(=O)c6ccccc6C5=O)nn4)cc3)oc3ccccc3c2=O)c1 | > 100 | 6 | 6 |  |  |  |
| COC(=O)c1cccc(COc2c(-c3ccc(OCCOCCOCCn4cc(CN(C)Cc5ccccc5)nn4)cc3)oc3ccccc3c2=O)c1 | > 100 | 51 | 62 | 29 | 35 |  |
| COC(=O)c1cccc(COc2c(-c3ccc(OCCOCCN=[N+]=[N-])cc3)oc3ccccc3c2=O)c1 | 67.5 | 12 | 12 | 20 | 20 |  |
| COC(=O)c1cccc(COc2c(-c3ccc(OCCOCCn4cc(CCN5C(=O)c6ccccc6C5=O)nn4)cc3)oc3ccccc3c2=O)c1 | > 100 | 22 | 22 | 10 | 10 |  |
| COC(=O)c1cccc(COc2c(-c3ccc(OCCCCc4cn(CCOCCO)nn4)cc3)oc3ccccc3c2=O)c1 | 13.3 | 61 | 100 | 22 | 36 |  |
| O=c1c(O)c(-c2ccc(O)c(O)c2)oc2cc(O)cc(O)c12 [QUERCETIN] |  |  |  |  |  | inhibition at 0.5 h, 10 µM [1]: 39% |
| COC(=O)c1cccc(COc2c(-c3ccc(OCCOCCn4cc(CN(Cc5ccccc5)Cc5ccccc5)nn4)cc3)oc3ccccc3c2=O)c1 | > 100 | 31 | 31 | 34 | 34 |  |
| COC(=O)c1cccc(COc2c(-c3ccc(OCCOCCOCCn4cc(CCCCOc5ccc(C=O)cc5)nn4)cc3)oc3ccccc3c2=O)c1 | 37.8 | 53 | 46 | 26 | 23 |  |
| COC(=O)c1cccc(COc2c(-c3ccc(OCCOCCn4cc(CNc5ccccc5)nn4)cc3)oc3ccccc3c2=O)c1 | > 100 | 38 | 38 | 23 | 23 |  |
| COc1cc2c(cc1OC)CN(CCc1ccc(NC(=O)c3cccc4c(=O)c5cccc(OC)c5[nH]c34)cc1)CC2 |  |  |  |  |  | inhibition at 0.5 h, 1 µM [7]: 100% |
| COC(=O)c1cccc(COc2c(-c3ccc(OCCOCCOCCN=[N+]=[N-])cc3)oc3ccccc3c2=O)c1 | 28.4 | 35 | 118 | 18 | 60 |  |
| C#CCCCCOc1ccc(-c2oc3ccccc3c(=O)c2OCc2cccc(C(=O)OC)c2)cc1 | > 100 | 19 | 23 | 24 | 30 |  |
| COC(=O)c1cccc(COc2c(-c3ccc(OCCOCCOCCn4cc(CN(CCO)Cc5ccccc5)nn4)cc3)oc3ccccc3c2=O)c1 | > 100 | 220 | 714 | 193 | 625 | Activity [8]: inactive; inhibition (INH) [9]: Not Active; fold change (FC) [10]: 7.1; fold change (FC) [11]: 6.5; fold change (FC) [12]: 5.8; inhibition (INH) [13]: Not Active; Ratio EC50 [14]: 5; fold change (FC) [15]: 7; Ratio EC50 [16]: 4 |
| COC(=O)c1cccc(COc2c(-c3ccc(OCCOCCn4cc(CN(C)Cc5ccccc5)nn4)cc3)oc3ccccc3c2=O)c1 | > 100 | 67 | 67 | 286 | 286 | Activity [8]: inactive; inhibition (INH) [9]: Not Active; fold change (FC) [10]: 7.2; fold change (FC) [11]: 6.2; fold change (FC) [12]: 6.3; inhibition (INH) [13]: Not Active; Ratio EC50 [14]: 38; fold change (FC) [15]: 7; Ratio EC50 [16]: 40 |
